Activity calls are given as the source filed them. No cut-off for these calls is given here.

In test [1] the test system is Bacteria. Nature of the test: Inhibition of bacterial VIM-2 (unknown origin) assessed as Zn(II) content in protein at >5 uM by overnight equilibrium dialysis. The method in brief:
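VIM-2 or NDM-1 (3 μM final) in 50 mM HEPES pH 7.5 mixed with compound at 0–48 μM. Incubated 1 h on ice, then dialysed overnight at 4 °C against 50 mM HEPES pH 7.5. Zn(II) content measured by atomic absorption at 213.86 nm against a zinc standard curve. Each point averages three samples.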
On the technique in general: In equilibrium dialysis only unbound substance equilibrates across the membrane.

Test [2] deals with Bacteria. Nature of the test: Binding affinity to bacterial VIM-2 (unknown origin) assessed as association constant by isothermal calorimetric assay. The method in brief:
(§1)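 ITC at 25 °C. VIM-2 at 19 μM in 10 mM HEPES-NaOH, 0.15 M NaCl, pH 7.5 with DMSO matched to 1%, titrated with compound at 200 μM: one 0.5 μL injection, then 19 × 2 μL at 150 s intervals. Buffer dilution heats subtracted. Nonlinear fit gives n, Ka and ΔH°; values regarded as apparent.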
(ITC needs no label: the signal is the heat of the interaction.)

Test [3] can be described thus: Binding affinity to bacterial VIM-2 (unknown origin) assessed as dissociation constant by isothermal calorimetric assay. Further details: species or system Bacteria. An outline of the steps:
as §1

Test [4] relates to Bacteria. Nature of the test: Binding affinity to bacterial VIM-2 (unknown origin) assessed as change in enthalpy by isothermal calorimetric assay. An outline of the steps: as §1
Test [5] deals with Klebsiella pneumoniae. Put plainly: Antimicrobial activity against blaVIM-1-producing multidrug-resistant Klebsiella pneumoniae 7023 clinical isolate assessed as meropenem MIC using cation-adjusted Mueller-Hinton broth at 16 ug/ml by broth microdilution method (reference value: […] ug/ml). The class given is functional. Conditions: dose 16 µg/ml. The method in brief:
(§2)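 Checkerboard broth microdilution in cation-supplemented Mueller–Hinton broth, inoculum 5×10^4 CFU/well, per CLSI. […] The average fractional inhibitory concentration index was computed from the checkerboard.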

Test [6] deals with Klebsiella pneumoniae. Put plainly: Antimicrobial activity against blaVIM-1-producing multidrug-resistant Klebsiella pneumoniae 7023 clinical isolate assessed as meropenem MIC using cation-adjusted Mueller-Hinton broth at 2 ug/ml by broth microdilution method (reference value: […] ug/ml). It is filed as functional. The note with it: dose 2 µg/ml. The method in brief: as §2
The test system of test [7] is Klebsiella pneumoniae. Put plainly: Antimicrobial activity against blaVIM-1-producing multidrug-resistant Klebsiella pneumoniae 7023 clinical isolate assessed as meropenem MIC using cation-adjusted Mueller-Hinton broth at 1 ug/ml by broth microdilution method (reference value: […] ug/ml). It is filed as functional. The note with it: dose 1 µg/ml. An outline of the steps:
as §2

Test [8] concerns Klebsiella pneumoniae. Put plainly: Antimicrobial activity against blaVIM-4-producing multidrug-resistant Klebsiella pneumoniae VA-416/02 clinical isolate assessed as meropenem MIC using cation-adjusted Mueller-Hinton broth at 8 ug/ml by broth microdilution method (reference value: […] ug/ml). It is filed as functional. Conditions: dose 8 µg/ml. The method in brief:
as §2
(In general: Broth dilution looks for growth in wells or tubes with falling amounts of substance.)

Test [9] relates to Klebsiella pneumoniae. Put plainly: Antimicrobial activity against blaVIM-4-producing multidrug-resistant Klebsiella pneumoniae VA-416/02 clinical isolate assessed as meropenem MIC using cation-adjusted Mueller-Hinton broth at 4 ug/ml by broth microdilution method (reference value: […] ug/ml). The class given is functional. Conditions: dose 4 µg/ml. The method in brief:
as §2

Test [10] has as its system Escherichia coli. Put plainly: Antimicrobial activity against blaNDM-1-producing multidrug-resistant Escherichia coli SI-004 clinical isolate assessed as meropenem MIC using cation-adjusted Mueller-Hinton broth at 32 ug/ml by broth microdilution method (reference value: 64 ug/ml). It is filed as functional. The note with it: dose 32 µg/ml. An outline of the steps:
as §2

For test [11], the system named is Escherichia coli. Nature of the test: Antimicrobial activity against blaNDM-1-producing multidrug-resistant Escherichia coli SI-004 clinical isolate assessed as meropenem MIC using cation-adjusted Mueller-Hinton broth at 4 ug/ml by broth microdilution method (reference value: 64 ug/ml). It is filed as functional. The note with it: dose 4 µg/ml. An outline of the steps: as §2

In test [12] the test system is Escherichia coli. Put plainly: Antimicrobial activity against blaNDM-1-producing multidrug-resistant Escherichia coli SI-004 clinical isolate assessed as meropenem MIC using cation-adjusted Mueller-Hinton broth at 2 ug/ml by broth microdilution method (reference value: 64 ug/ml). The class given is functional. Conditions: dose 2 µg/ml. An outline of the steps: as §2

In test [13] the test system is Escherichia coli. Nature of the test: Antimicrobial activity against blaNDM-1-producing multidrug-resistant Escherichia coli SI-004 clinical isolate assessed as meropenem MIC using cation-adjusted Mueller-Hinton broth at 0.5 ug/ml by broth microdilution method (reference value: 64 ug/ml). The class given is functional. The note with it: dose 0.5 µg/ml. An outline of the steps:
as §2

Turning to `O=C(O)[C@H](CCCn1c(-c2ccccc2)n[nH]c1=S)N(Cc1ccccn1)Cc1ccccn1`, in the test with Bacteria [1], the inhibition entry is “Active”.

Take `O=C(O)[C@H](CCCn1c(-c2ccccc2)n[nH]c1=S)N(Cc1c[nH]cn1)Cc1c[nH]cn1`: in the test on Bacteria [2], the Ka is 1.4 10^6/M. Moreover, the dissociation constant (Kd) in [3] came to 700 nM. The deltaH in the test with Bacteria [4] is -9.8 kcal/mol. The MIC with Klebsiella pneumoniae [5] came out at 0.06 µg/mL; with Klebsiella pneumoniae [6], 4 µg/mL; with Klebsiella pneumoniae [7] it was 8 µg/mL; in the test on Klebsiella pneumoniae [8], 1 µg/mL; in the test with Klebsiella pneumoniae [9], 2 µg/mL; in the test with Escherichia coli [10], 0.03 µg/mL. Besides, the figures for the minimum inhibitory concentration (MIC) with Escherichia coli [11], in the test on Escherichia coli [12] and in the test with Escherichia coli [13] were 32 µg/mL, 64 µg/mL and 64 µg/mL, respectively.

A word on the Kd: it is the concentration at which binding is half-saturated. The MIC is the least concentration at which growth counts as inhibited.
